# EBNA-1 inhibitor = EBNA-1 DNA-binding inhibitors, primary screen, biochemical, fluorescence polarization; inhibition, % at 14.8 µM; actives 0.34% (n = 300,000); in the data active = inhibition above about 28%
# HCV core dimer = inhibitors of HCV core protein dimerization, primary screen, biochemical, TR-FRET, high-throughput. AID 1899, 2009. TR-FRET GST/Flag-core106 dimerization, 1536-well. actives 0.33% (n = 300,000). inhibition, % at 5 µM;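 active = inhibition above the mean of all tested compounds plus 3 SD, set per screening campaign, cut at about 45% in these data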
#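 System: GST/Flag-tagged HCV core106 proteins. Incubation: compound-protein-antibody incubation 4 h at 22.5 °C. Technique: HTRF with 340 nm excitation, 617/671 nm emission. Medium: KF-containing HEPES buffer, pH 7.45, DTT, CHAPS, BSA. Read-out: inhibition (%) from 671 over 617 nm ratio. Also added: Eu(K)-anti-GST 90 ng/mL plus XL665-anti-Flag 1 µg/mL.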
# NS3 helicase inh = inhibitors of HCV NS3 helicase, primary screen, biochemical, Cy5 molecular beacon fluorescence. NS3 helicase DNA unwinding. Hepatitis C virus NS3 helicase. AID 1800, 2009. actives 0.56% (n = 290,000). inhibition, % at 10.9 µM;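 active = inhibition above the mean of all tested compounds plus 3 SD, set per campaign, cut at about 35% in these data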;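 note: 0% = DMSO wells and 100% = thioflavine S control wells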
#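 assay system = NS3 helicase fragment of HCV | buffer or medium = MOPS pH 6.5, MgCl2, DTT, Tween20, BSA | timing = 60 min unwinding reaction at 25 °C after ATP addition | signal = Cy5 beacon fluorescence read at start and 1 h | read-out basis = % inhibition of unwinding | control set = low DMSO, high thioflavine S at 110 µM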
# PfM18AAP inh = PfM18AAP inhibitors, malaria aminopeptidase, primary screen, biochemical, QFRET, recombinant enzyme | inhibition, % at 7.35 µM | actives 1.2% (n = 290,000) | M18 aspartyl aminopeptidase (Plasmodium falciparum 3D7) | H-Glu-NHMec fluorogenic cleavage;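 active = inhibition above the campaign mean inhibition over all tested compounds plus 3 SD, cut at about 28% in these data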;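 note: 0% = plate median of test compound wells and 100% = 2 mM ZnCl2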
# ZTA counter = ZTA (EBV) inhibition in EBNA-1 counter-screen. actives 0.15% (n = 320,000). ZTA-DNA binding, fluorescence polarization. inhibition, % at 11 µM. AID 2234; in the data active = inhibition above about 33%
# Target sequence (P03206 whole entry, looked up): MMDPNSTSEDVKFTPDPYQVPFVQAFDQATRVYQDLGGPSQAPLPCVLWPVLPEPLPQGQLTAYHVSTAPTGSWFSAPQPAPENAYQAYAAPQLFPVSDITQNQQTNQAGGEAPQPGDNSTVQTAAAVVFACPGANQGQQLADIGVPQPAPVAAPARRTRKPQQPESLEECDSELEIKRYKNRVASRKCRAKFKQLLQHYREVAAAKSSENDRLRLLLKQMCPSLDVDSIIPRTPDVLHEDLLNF
# ALR H2O2 inh = inhibitors of human ALR sulfhydryl oxidase, primary screen, biochemical, H2O2 detection, HRP-luminol luminescence, single point; inhibition, % (no concentration beside the values); FAD-linked sulfhydryl oxidase ALR (Homo sapiens), P55789; AID 485317, 2010; actives 3.8% (n = 290,000); purified ALR, DTT oxidation;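 active = mean replicate inhibition above about 79%, with every replicate also reaching it, limit read from the data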
# Target sequence (P55789 whole entry, looked up): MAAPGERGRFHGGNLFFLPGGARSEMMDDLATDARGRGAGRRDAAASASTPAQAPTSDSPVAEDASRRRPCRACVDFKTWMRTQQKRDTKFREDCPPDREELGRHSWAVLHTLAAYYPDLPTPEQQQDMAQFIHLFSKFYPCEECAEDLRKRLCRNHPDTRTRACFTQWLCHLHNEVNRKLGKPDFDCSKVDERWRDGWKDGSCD
# * = called active by the depositor; x = not tested or not shown. Compounds with a hit are over-represented: about 5.2% of the library has one in this group of screens.
SMILES,EBNA-1 inhibitor,HCV core dimer,NS3 helicase inh,PfM18AAP inh,ZTA counter,ALR H2O2 inh
C=CCn1c(=O)c2ccccc2n2c(SCc3csc(-c4ccccc4)n3)nnc12,5,-2,-2,-5,3,99*
O=[N+]([O-])c1ccc(-c2nc3ccc([N+](=O)[O-])cc3[nH]2)cc1,5,6,-1,2,9,2
O=C(COC(=O)c1c2c(nc3ccccc13)CCCCC2)c1ccc(Cl)s1,5,-3,-13,3,4,x
COc1ccc(N/C=C2\CCOC2=O)cc1,-19,-11,5,-1,2,42
CN(NS(=O)(=O)c1ccc(Cl)cc1)c1ncc(C(F)(F)F)cc1Cl,-4,4,-3,-13,0,-5
COc1cc(S(=O)(=O)NC2CCCCC2)c(C)cc1C,-3,1,6,1,-14,0
O=C(CCSc1ccc(Cl)cc1)N1CCN(c2ccc(O)cc2)CC1,4,-4,2,19,-12,100*
COc1ccccc1C1C(C#N)=C(N)Oc2cc(C)n(CCCn3ccnc3)c(=O)c21 (stereo not drawn),3,0,0,12,5,x
Cc1[nH]nc(-c2ccc(O)cc2O)c1-c1nc2ccccc2s1,-20,3,-5,1,-8,87*
O=C(CSc1nnc(Cc2ccccc2)o1)Nc1ccc(N2CCOCC2)cc1,x,x,x,x,x,63
CCc1ccc(S(=O)(=O)N2CCN(C(=O)C3CCN(C(C)=O)CC3)CC2)cc1,3,-4,2,-11,-4,-2
COc1cc(/C=N/Nc2nc3ccccc3[nH]2)cc(Br)c1OCC(=O)N(C)C,-1,-10,-10,7,6,99*
COc1ccc2[nH]c(C(=O)N3CCN(Cc4ccccc4)CC3)cc2c1OC,2,9,-7,-2,-2,-7
COc1ccc(Cn2nnc3c(=O)[nH]c(C(=O)NCCc4ccc(F)cc4)nc32)cc1OC,-3,4,23,-6,3,94*
COc1cc2sc3cc(NCc4ccc5c(c4)OCO5)ccc3c(=O)c2cc1OC,x,x,x,x,x,0
Cc1cccc(NS(=O)(=O)c2ccc(Cl)cc2)n1,-4,2,-2,-13,-18,-5
COc1cc(/C=N/NC(=O)c2cc3ccccc3[nH]2)ccc1O,-8,-22,-6,14,-16,100*
CC(C)N=Cc1c(O)[nH]c2ccccc12,6,-8,-4,2,1,99*
COC(=O)c1[nH]c2ccccc2c1CN1CCOCC1,-7,-7,-10,3,-6,-9
CNc1snc(C)c1C(=O)OCC(=O)c1ccc(OC)c(F)c1,x,x,x,x,-4,-1
Cc1ccc(CNC(=O)CSc2nccn(-c3ccc(C)c(F)c3)c2=O)cc1,2,1,x,x,5,98*
CCN(CC)CCNS(=O)(=O)c1ccc(C(=O)NN)cc1,-13,0,-7,-1,-12,98*
COc1cc(/C=N/NC(=O)c2cccc([N+](=O)[O-])c2)ccc1O,0,-3,7,-3,15,99*
O=C(Nc1ccc(Cl)cc1)Nc1ccc2c(c1)N1CCN=C1S2,24,8,-22,-4,11,0
CNc1ccccc1-n1ccc(-c2ccccc2)n1,-1,-5,1,5,-8,94*
SMILES,EBNA-1 inhibitor,HCV core dimer,NS3 helicase inh,PfM18AAP inh,ZTA counter,ALR H2O2 inh
CNC(=O)[C@H]1O[C@@H](n2cnc3c(NCc4cccc(I)c4)ncnc32)[C@H](O)[C@@H]1O,-10,-9,x,x,-2,82*
COc1cc(-c2c(C#N)c(=O)[nH]c3c2c(C)nn3-c2ccccc2)ccc1O,9,7,18,15,10,99*
O=C(Nc1ccccn1)c1cccc(S(=O)(=O)N2CCc3ccccc3C2)c1,9,7,x,x,-4,x
O=C(CN1CCOCC1)NNc1c2ccccc2nc2ccccc12,-14,-10,16,18,2,98*
CCOc1ccc(-c2nc(CCl)cs2)cc1OC,-1,-13,-7,-9,-12,99*
CCN(CC(=O)Nc1c(F)cccc1F)C(=O)c1cnccn1,-8,-1,x,x,-7,18
NC(=O)C1CCN(CC(=O)Nc2ccccc2Sc2ccc(Cl)cc2)CC1,1,5,-26,6,10,87*
Cc1nc(NC(=O)CSC2=NCCS2)sc1C(=O)N(C)C,-2,-7,-3,0,0,99*
CCCCC(=O)Oc1c(S(=O)(=O)c2ccccc2)c(C)nn1C(C)(C)C,8,8,-7,-10,-10,1
CCn1c(SCC(=O)N2CCN(c3ccccc3)CC2)nc2c(c1=O)SC(C)C2 (stereo not drawn),-9,-2,-1,0,2,68
CC(=O)Nc1ccc(S(=O)(=O)N(C)c2ccc(O)cc2)cc1,2,1,10,-1,0,98*
Nc1c(C(=O)N2CCOCC2)sc(=S)n1-c1ccccc1,-1,-6,-2,-23,-4,93*
CC(=O)Nc1cccc(NC(=O)CCNC(=O)c2ccccc2)c1,x,x,-2,-1,x,2
Nc1nnc(SCC(=O)N2CCN(c3ccccc3)CC2)n1-c1ccccc1,5,-2,-8,2,11,98*
C#CCOCCOCCOCCNc1nc(N2CCN(C(=O)[C@H](CCCN=C(N)N)n3cc(C(N)[C@@H](C)CC)nn3)CC2)nc(N2CCN(C(=O)[C@H](CC(N)=O)n3cc([C@@H](N)CC(N)=O)nn3)CC2)n1 (stereo partly drawn),x,x,x,x,x,-1
O=C(NCc1n[nH]c(=S)n1-c1ccc(F)cc1)c1ccc(S(=O)(=O)N2CCOCC2)cc1,2,-1,0,28*,-8,36
O=C(c1cccc2ccccc12)N1CCN=C1SCc1ccc([N+](=O)[O-])cc1,5,9,6,0,17,98*
Cc1[nH]nc(-c2ccc(O)cc2O)c1Oc1ccccc1,-2,4,-18,-5,7,98*
COc1cc(/C=C(\C#N)C(=O)N2CCOCC2)cc(Br)c1O,-6,-15,4,-1,-1,47
CCC1(C)OC(=O)N2CCc3c(C)[nH]c4c(C)ccc(c34)C21C (stereo not drawn),18,-6,7,-6,11,98*

# Assay outcomes as filed in PubChem.
